PMC3509950 (Journal of nuclear medicine : official publication, Society …, 2012)

Assays:
[1] = Incorporation of infused FAA into brain lipids of unanesthetized mice; assay type: in vivo, C57BL/6J male mice
[2] = Plasma kinetics of FAA during 5-min intravenous infusion in unanesthetized mice; assay type: in vivo, C57BL/6J male mice; settings: for plasma area under the curve: 5-min intravenous infusion, mice
Outline: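 Male C57BL/6J mice, 2–3 mo, unanesthetized after 3 h recovery at 37°C. Test compound (0.3 or 1.6 nmol per mouse) in HEPES–fatty acid-free BSA (50 mg/mL, pH 7.4) was infused intravenously at variable rate for 5 min. Arterial plasma was sampled at 0–4.9 min, Folch-extracted, pentafluorobenzyl-derivatized, and analysed by NCI GC/MS against a 17:0 internal standard. AUC was derived by trapezoidal integration; n = 2–3.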

FAA detected in brain UFA, triglyceride and cholesteryl ester fractions ([1]; end of 5-min infusion, mouse brain): < 0.01 nmol/g | plasma area under the curve ([2]; high dose (1.6 nmol)): 0.236 ± 0.0189 µM·h | plasma area under the curve ([2]; low dose (0.3 nmol)): 0.0297 ± 0.0217 µM·h
SMILES: O=C(O)CCC/C=C\C/C=C\C/C=C\C/C=C\CCCCCF [FAA, 20-Fluoroarachidonic Acid]
FAA concentration within brain phospholipids (rank order) ([1]; both doses, end of 5-min infusion, Fig. 2A): highest in PtdIns and ChoGlp, followed by EtnGlp and PtdSer | incorporation coefficient k*, high versus low infusion dose ([1]; brain lipids, 0.3 vs 1.6 nmol, Fig. 3): lower for the high-infusion dose than for the low-infusion dose | FAA concentration in plasma over time ([2]; 0.3 or 1.6 nmol infused intravenously over 5 min, Fig. 1): increased over time in a dose-dependent manner
